Reference: ChEMBL document CHEMBL3808356, “Dihydrochelerythrine and its derivatives: Synthesis and their application as potential G-quadruplex DNA stabilizing agents” (Bioorg Med Chem, 2016)
Activity calls are given as the source filed them. No cut-off for these calls is given here.

Tests used:
[1] = test system: HeLa; assay: Antiproliferative activity against human HeLa cells at 0.1 to 20 uM after 72 hrs by MTT assay; format: functional, cell-based
Summary of the method: (§1)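 Human cancer lines from ATCC, cultured per supplier instructions; ~5000 cells/well seeded 24 h before treatment at 37 °C, CO2. Exposed to vehicle (0.5% DMSO) or serially diluted compound (0.1 to 15 or 20 µM) for 72 h at 37 °C. MTT 100 µg added, 4 h at 37 °C; formazan dissolved in DMSO, absorbance 570 nm. Percent inhibition vs vehicle wells; triplicate, mean ± SEM.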

[2] = test system: PC-3; assay: Antiproliferative activity against human PC3 cells at 0.1 to 20 uM after 72 hrs by MTT assay; format: functional, cell-based; summary of the method: as §1
[3] = Binding affinity to c-myc G-quadruplex DNA (unknown origin) assessed as stabilization of preformed parallel topology at 1 to 6 molar equivalents by circular dichroism spectroscopic analysis in absence of metal ion
Summary of the method: (§2)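 CD titration of promoter quadruplex DNA (12.5 µM strand) in 50 mM Tris-HCl pH 7.2, no added monovalent cations. Ligand from 5 mM DMSO stock added stepwise by molar equivalents. Spectra 220–320 nm, 1 mm path, 25 °C, 100 nm/min, 2 s response, average of 3 scans. Ellipticity change at ~260 nm (positive) and ~240 nm (negative) followed.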

[4] = Binding affinity to telomeric DNA (unknown origin) assessed as change in melting temperature at 50 uM by circular dichroism spectroscopic analysis in presence of K+ ion
Summary of the method: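 CD melting: telomeric DNA 10 µM in 10 mM lithium cacodylate pH 7.2 with 10 mM KCl, 90 mM LiCl, plus ligand. Ellipticity followed against temperature; ΔTm taken as Tm with ligand minus Tm of DNA alone.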

[5] = Binding affinity to c-myc G-quadruplex DNA (unknown origin) assessed as change in melting temperature at 50 uM by circular dichroism spectroscopic analysis
Summary of the method: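 CD melting: c-MYC DNA 10 µM strand in 10 mM lithium cacodylate pH 7.2, 1 mM KCl, 99 mM LiCl. Annealed 95 °C 5 min, cooled slowly to room temperature, then 5 equiv ligand (50 µM) added and incubated overnight. Ellipticity at 263 nm, 20–95 °C at 1 °C/min. Sigmoidal Boltzmann fit; ΔTm = Tm(DNA+ligand) − Tm(DNA).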

[6] = test system: A-431; assay: Antiproliferative activity against human A431 cells assessed as reduction in cell viability at 15 uM after 72 hrs by MTT assay relative to control; format: functional, cell-based; summary of the method: as §1
[7] = Binding affinity to c-Kit1 G-quadruplex DNA (unknown origin) assessed as stabilization of preformed parallel topology up to 5 molar equivalents by circular dichroism spectroscopic analysis in absence of metal ion; summary of the method: as §2
[8] = test system: A549; assay: Antiproliferative activity against human A549 cells at 0.1 to 20 uM after 72 hrs by MTT assay; format: functional, cell-based; summary of the method: as §1
[9] = test system: MDA-MB-231; assay: Antiproliferative activity against human MDA-MB-231 cells assessed as reduction in cell viability at 15 uM after 72 hrs by MTT assay relative to control; format: functional; summary of the method: as §1
[10] = Antiproliferative activity against human HCT116 cells assessed as reduction in cell viability at 15 uM after 72 hrs by MTT assay relative to control; format: functional, HCT-116; summary of the method: as §1
[11] = Binding affinity to c-Kit1 G-quadruplex DNA (unknown origin) assessed as change in melting temperature at 50 uM by circular dichroism spectroscopic analysis
Summary of the method: (§3)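 CD melting of 10 µM DNA strand in 10 mM lithium cacodylate pH 7.2 with 90 mM LiCl and 10 mM KCl (c-KIT1 and duplex). c-KIT1 annealed at 95 °C for 5 min, slowly cooled, then given 5 equiv ligand (50 µM) overnight. Ellipticity read at 263 nm, 1 °C/min from 15–95 °C for c-KIT1. Sigmoidal Boltzmann fit. ΔTm = Tm(DNA+ligand) − Tm(DNA).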

[12] = Binding affinity to c-myc G-quadruplex DNA (unknown origin) by UV-visible absorption spectroscopic analysis
Summary of the method: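 UV–vis titration, 225–600 nm, 10 mm cuvette. Ligand at 30 µM in 100 mM KCl, 10 mM lithium cacodylate pH 7.2 was titrated to saturation with c-MYC DNA pre-annealed in the same buffer (95 °C 5 min, slow cooling). Binding constant from a half-reciprocal fit; mean of 3 independent experiments.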

[13] = test system: A-431; assay: Antiproliferative activity against human A431 cells assessed as reduction in cell viability at 20 uM after 72 hrs by MTT assay relative to control; format: functional; conditions: A-431, 72 h; summary of the method: as §1
[14] = Binding affinity to c-myc G-quadruplex DNA (unknown origin) incubated for 30 mins by Taq DNA polymerase stop assay
Summary of the method: (§4)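 Taq polymerase stop assay. 32P-labelled primer plus 50 nM cold primer annealed to 100 nM template carrying c-MYC quadruplex or mutated c-MYC sequence. Ligand 0–80 µM, 30 min at room temperature, then 0.5 U Taq, 55 °C for 30 min. Products run on 15% denaturing PAGE and phosphorimaged. Normalised % stop product plotted against ligand concentration; IC50 is 50% stop. Two independent experiments.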

[15] = Binding affinity to duplex DNA (unknown origin) assessed as change in melting temperature at 50 uM by circular dichroism spectroscopic analysis; summary of the method: as §3
[16] = test system: MDA-MB-231; assay: Antiproliferative activity against human MDA-MB-231 cells assessed as reduction in cell viability at 20 uM after 72 hrs by MTT assay relative to control; format: functional; conditions: MDA-MB-231, 72 h; summary of the method: as §1
[17] = Binding affinity to c-myc DNA mutant (unknown origin) up to 80 uM incubated for 30 mins by Taq DNA polymerase stop assay; summary of the method: as §4
[18] = test system: HCT-116; assay: (§5) Antiproliferative activity against human HCT116 cells assessed as reduction in cell viability at 20 uM after 72 hrs by MTT assay relative to control; format: functional; summary of the method: as §1
[19] = Binding affinity to c-myc G-quadruplex DNA (unknown origin) assessed as stabilization of preformed parallel topology up to 5 molar equivalents by circular dichroism spectroscopic analysis in absence of metal ion
Summary of the method: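 Ligand added from a 5 mM DMSO stock up to 5 equiv. Scanned 220–320 nm, 1.0 mm cuvette, 100 nm/min, 25 °C. Each spectrum is the average of 3 scans.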

[20] = as §5; format: functional; conditions: HCT-116, 72 h; summary of the method: as §1

| Structure (SMILES) | Activity [1] | Activity [2] | ΔTm [5] [°C] | inhibition [6] | Activity [7] | Activity [8] | inhibition at 20 µM [13] [%] | inhibition at 20 µM [16] [%] | further results |
| --- | --- | --- | --- | --- | --- | --- | --- | --- | --- |
| COc1ccc2c(c1OC)C(CC(C)=O)N(C)c1c-2ccc2cc3c(cc12)OCO3 (racemic) [listing 1 of 2 here] | inactive | inactive | 2.6 | inactive | inactive | inactive | – | – | Activity [3]: Active; ΔTm [4]: 1 °C |
| COc1ccc2c(c1OC)C(CC(C)=O)N(C)c1c-2ccc2cc3c(cc12)OCO3 (single isomer, unassigned; (+)) [listing 1 of 2 here] | inactive | inactive | – | inactive | – | inactive | – | – | – |
| COc1ccc2c(c1OC)C(CC(C)=O)N(C)c1c-2ccc2cc3c(cc12)OCO3 (stereo in doubt) [listing 1 of 2 here] | – | – | – | – | – | – | – | – | inhibition (INH) [9]: 20.81%; inhibition (INH) [10]: 36.88% |
| COc1ccc2c(c1OC)C(CC(C)=O)N(C)c1c-2ccc2cc3c(cc12)OCO3 (racemic) [listing 2 of 2 here] | – | – | – | – | – | – | – | – | inhibition at 15 µM ([9]; Homo sapiens, MDA-MB-231, 72 h): 16.1%; inhibition at 15 µM ([10]; Homo sapiens, HCT-116, 72 h): 28.7% |
| COc1ccc2c(c1OC)CN(C)c1c-2ccc2cc3c(cc12)OCO3 [DIHYDROCHELERYTHRINE] | inactive | inactive | 24 | – | Active | inactive | 30.4 | 8.65 | ΔTm [11]: 17.6 °C; K [12]: 5.5 ×10⁵ /M; Activity [14]: Dose-dependent effect; IC50 [14]: 5.8 µM; ΔTm [15]: -1 °C; Activity [17]: inactive; inhibition [18]: inactive; Activity [19]: Active |
| COc1cccc2c1C(=O)c1c(O)c3c(c(O)c1C2=O)C[C@@](O)(C(=O)CO)C[C@@H]3O[C@H]1C[C@H](N)[C@H](O)[C@H](C)O1 [DOXORUBICIN] | – | – | – | – | – | – | 98.1 | 92.7 | inhibition at 20 µM [20]: 98% |
| COc1ccc2c(c1OC)C(CC(C)=O)N(C)c1c-2ccc2cc3c(cc12)OCO3 (stereo in doubt) [listing 2 of 2 here] | inactive | inactive | – | inactive | – | inactive | – | – | – |
| COc1ccc2c(c1OC)C(CC(C)=O)N(C)c1c-2ccc2cc3c(cc12)OCO3 (single isomer, unassigned; (+)) [listing 2 of 2 here] | – | – | – | – | – | – | – | – | inhibition (INH) [9]: 24.3%; inhibition (INH) [10]: 47.84% |
| COc1ccc2c(c[n+](C)c3c4cc5c(cc4ccc23)OCO5)c1OC [CHELERYTHRINE] | – | – | 19.6 | – | Active | – | 100 | 100 | ΔTm [11]: 24.3 °C; K [12]: 7.35 ×10⁵ /M; Activity [14]: Dose-dependent effect; IC50 [14]: 6.6 µM; ΔTm [15]: 0.1 °C; Activity [17]: inactive; inhibition at 20 µM [20]: 100%; Activity [19]: Active |
